Measurements as given in ChEMBL document CHEMBL3272163, “Synthesis and antiinflammatory activity of some 2-substituted 4- and 7-benzoxazoleacetic and alpha-methylacetic acids” (J Med Chem, 1977).

Experiments:
[1] = test system: Rattus norvegicus; test: Antiinflammatory activity in rat assessed as carrageenan-induced foot edema at 2 x 100 mg/kg, po relative to control; format: functional
Outline: (§1)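 Rats were given carrageenan-induced foot edema by the Winter et al. method, modified as described in the paper's ref 1. Compound was dosed orally twice (dose × 2). The read-out was percent reduction of swelling relative to untreated controls, with significance given as p values.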

[2] = test system: Rattus norvegicus; test: Antiinflammatory activity in rat assessed as carrageenan-induced foot edema at 2 x 50 mg/kg, po relative to control; format: functional; outline: as §1
[3] = Dissociation constant, pKa of the compound in 75% EtOH; format: physicochemical
Outline: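 pKa was determined in 75% EtOH, and values are reported to ±0.025.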

[4] = Toxicity in po dosed mouse; format: organism-based; settings: in vivo
Outline: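 Approximate LD50 in mice after oral dosing, in mg/kg.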

[5] = Octanol-water partition coefficient, P of the compound
[6] = test system: Rattus norvegicus; test: Antiinflammatory activity in rat assessed as carrageenan-induced foot edema at 2 x 33 mg/kg, po relative to control; format: functional; outline: as §1

Row | Compound | Activity [1] [%] | Activity [2] [%] | pKa [3] | LD50 [4] [mg/kg] | P [5] | Activity [6] [%]
1 | CC(C(=O)O)c1cccc2nc(-c3ccccc3)oc12 (configuration not stated) | 44 | 26 | 6.2 | 1200 | 3.66 | –
2 | O=C(O)Cc1cccc2oc(-c3ccc(Cl)cc3)nc12 | 8 | – | 6.1 | 600 | 9.28 | –
3 | CC(C(=O)O)c1cccc2nc(-c3ccc(Cl)cc3)oc12 (configuration not stated) | 16 | – | 6.25 | 1200 | – | –
4 | CC(C(=O)O)c1cccc2oc(-c3ccccc3)nc12 (configuration not stated) | – | 1 | – | – | 6.93 | –
5 | O=C(O)Cc1cccc2oc(-c3ccccc3)nc12 | 28 | – | 6.3 | 400 | 1.03 | –
6 | Cc1ccc(-c2nc3cccc(C(C)C(=O)O)c3o2)cc1 (configuration not stated) | 10 | – | 6.2 | > 1600 | 8.94 | –
7 | C/C(=C1/SC(=S)NC1=O)c1cccc2oc(-c3ccccc3)nc12 | 9 | – | – | > 1600 | – | –
8 | C[C@]12CCC(=O)C=C1CC[C@@H]1[C@@H]2[C@@H](O)C[C@@]2(C)[C@H]1CC[C@]2(O)C(=O)CO [HYDROCORTISONE] | – | 33 | – | – | – | –
9 | CCCCC1C(=O)N(c2ccccc2)N(c2ccccc2)C1=O [PHENYLBUTAZONE] | – | 59 | – | – | – | 52
